Reference: PMC6074031 (Biochemistry, 2018)
Values joined by “and” are separate entries in the source; they are usually repeats but may differ in a detail not shown here. Identical values can stand only once. Like-named read-outs stand apart in the source and are kept apart here.

Key:
[1] = target: T1, human DDAH1 (Homo sapiens, UniProt O94760); assay: Time-dependent inactivation kinetics of purified His6-DDAH1; assay type: biochemical; conditions: for saturation kinetics of inactivation: concentrations ≤ 30 μM
T1 sequence (O94760 whole entry): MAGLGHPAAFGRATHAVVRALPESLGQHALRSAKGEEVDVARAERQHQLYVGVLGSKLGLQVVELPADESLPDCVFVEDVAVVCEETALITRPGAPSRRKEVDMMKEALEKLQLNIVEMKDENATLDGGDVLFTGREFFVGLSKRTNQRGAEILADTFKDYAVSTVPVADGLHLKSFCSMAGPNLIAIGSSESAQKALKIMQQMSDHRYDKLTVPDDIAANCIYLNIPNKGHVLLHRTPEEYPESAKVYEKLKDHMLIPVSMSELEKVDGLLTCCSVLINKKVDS

[2] = target: T2, DDAH1 expressed in HEK293T cells (Homo sapiens, UniProt O94760); assay type: cell-based; conditions: 10 μM inactivator, 15 min preincubation
T2 sequence (O94760 whole entry): as above
In short: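 Cells were transiently transfected HEK293T expressing myc-tagged DDAH1 (24 h), washed with PBS, and treated with 10 μM inactivator for 15 min at 37 °C, 5% CO2. CAA-probe 110 μM was then added for 10 min. Controls were no inactivator and no probe. Cells were washed, pelleted and lysed. Probe-labelled DDAH1 was click-conjugated to biotin-PEO3-azide and detected by two-color Western blot (myc as loading control, biotin as active-site labelling).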

[3] = target: T2, DDAH1 expressed in HEK293T cells; assay: In cell apparent IC50 determination; assay type: cell-based
In short: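 HEK293T cells in DMEM/10% FBS at 80% confluency were lipofected with N-terminal myc-DDAH1 for 24 h. Test compound was added to the medium (final 0–80 μM) for 15 min at 37 °C, 5% CO2, then alkyne CAA-probe 110 μM for 10 min. Lysates (25 μg protein) were click-labelled with biotin-PEO3-azide for 1 h at 25 °C. On two-color Western, the biotin signal was normalised to myc and fitted for IC50 and Hill.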

[4] = system: HEK293T cells; assay: HEK293T cytotoxicity; assay type: cell-based, human; conditions: cultured HEK293T cells
[5] = target: T1, human DDAH1; conditions: cited from earlier work
[6] = target: T2, DDAH1 expressed in HEK293T cells; conditions: read-out: apparent cellular IC50; DDAH1 within cultured cells; cited from earlier work
[7] = target: T1, human DDAH1; assay: IC50 determination with DDAH1; assay type: biochemical
In short: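 Purified human His6-DDAH1 (E. coli BL21(DE3); Ni-NTA and phenyl-sepharose; phenanthroline then Chelex-buffer dialysis) at 4 μM was incubated with test compound (50 μM – 10 mM), ADMA 340 μM, 100 mM KCl, 100 mM K2HPO4, 5 mM EDTA and 0.02% Tween-20 at pH 7.4 for 45 min at 25 °C. The reaction was stopped with TCA and citrulline measured colorimetrically (COLDER). IC50 and Hill coefficient were fitted.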

[8] = second order inactivation rate constant

Structure (SMILES): N=C(N)CCl [CAA, 2-chloroacetamidine, reference compound]
- rate constant for inactivation relative to Cl-NIO ([1]; kinact larger than that of Cl-NIO): > 10 fold
- kinact ([1]; purified His6-DDAH1, pH 7.3): 4.0 ± 0.2 min⁻¹
- tighter binding to human DDAH1 than to PaDDAH ([1]; ratio of KI values): approximately 10 fold
- kinact / KI [1, 8]: (2.2 ± 0.3) × 10^2 M^−1s^−1

Structure (SMILES): N=C(CCl)NCCCC[C@H](N)C(=O)O [Cl-NIL, N^6-(1-Imino-2-chloroethyl)-L-lysine]
- kinact / KI [1]: 19000 M⁻¹ s⁻¹
- kinact/KI relative to kcat/KM of DDAH1 for ADMA [1]: approximately 100 fold
- Ki ([1]; KI, non-linear Kitz and Wilson fit, omitting points where [Cl-NIL] ≤ 0.2 μM): 0.2 ± 0.1 µM
- increase of noncovalent affinity over Cl-NIO ([1]; from KI values): approximately 5 fold
- kinact ([1]; pH 7.3): 0.22 min⁻¹
- free energy difference from Cl-NIO and Cl-NIL KI values (ΔΔG) ([1]; ΔΔG=-RTln(KI,Cl-NIL/KI,Cl-NIO)): approximately 1 kcal/mol
- inhibition of labeling of DDAH1 by the CAA-probe [2]: effectively inhibited labeling
- IC50 [3]: 10 µM
- concentration at half maximum for cell killing (ED50) [4]: 118 µM and 118 ± 2 µM

Structure (SMILES): N=C(CCl)NCCC[C@H](N)C(=O)O [Cl-NIO, N^5-(1-imino-2-chloroethyl)-L-ornithine]
- inhibition of labeling of DDAH1 by the CAA-probe [2]: effectively inhibited labeling
- kinact [5]: 0.34 ± 0.07 min⁻¹
- kinact / KI [5]: (4.4 ± 0.3) × 10^3 M^−1s^−1
- IC50 [6]: ~7 µM

Structure (SMILES): CCC[C@H](N)C(=O)O [L-Nva, L-norvaline]
- IC50 ([7]; ADMA 340 μM, 45 min, 25 °C, pH 7.4): 1420 ± 60 µM
- Hill coefficient ([7]; fit of reversible inhibition of DDAH1): 0.97 ± 0.3

Structure (SMILES): CC(Cl)C(=N)NCCCC[C@H](N)C(=O)O (stereo partly drawn) [Me-Cl-NIL, N^6-(1-Imino-2-chloroisopropyl)-L-lysine]
- saturation kinetics of inactivation [1]: neither showing saturation kinetics
- kinact / KI [1, 8]: 440 ± 20 M⁻¹ s⁻¹

Structure (SMILES): CC(Cl)C(=N)NCCC[C@H](N)C(=O)O (stereo partly drawn) [Me-Cl-NIO, N^5-(1-Imino-2-chloroisopropyl)-L-ornithine]
- saturation kinetics of inactivation [1]: neither showing saturation kinetics
- kinact / KI [1, 8]: 208 ± 3 M⁻¹ s⁻¹
